Test results published in ChEMBL document CHEMBL1129970, “Biologically active conformer of the effector region of human C5a and modulatory effects of N-terminal receptor binding determinants on activity” (J Med Chem, 1997).
Each block holds one molecule with its values, some of them ahead of it.

What was measured:
[1] = organism: Homo sapiens; experiment: Effective concentration to induce smooth muscle contraction in human fetal artery; type: functional; conditions: Muscle tissue
Outline: (§1)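 Human fetal artery smooth muscle contraction; full dose–response curves for recombinant human C5a or each peptide in the same tissue preparation. EC50 is the concentration giving 50% of the maximal response, read relative to the C5a maximum. pD2 = −log EC50 (M), averaged per peptide ± SE. Log potency ratio pD2(C5a) − pD2(peptide) is computed within each experiment. Relative potency = antilog(−Δ) × 100.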

[2] = organism: Homo sapiens; experiment: Effective concentration to stimulate beta-glucuronidase release from human polymorphonuclear cells (PMN) (n=4); type: functional
Outline: (§2)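 Human PMNs pretreated with cytochalasin B (5 μg/mL, 10 min, 37 °C), then 10⁶ cells stimulated for 60 min at 37 °C. β-Glucuronidase in the supernatant is assayed with 0.01 M p-nitrophenyl β-D-glucuronide (0.1 M acetate, pH 4, 18 h) in triplicate. Reaction stopped with glycine pH 10 and read at 415 nm. pD2 is taken from dose–response curves against the C5a EC50. Efficacy is given relative to C5a maximum (100%).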

[3] = organism: Homo sapiens; experiment: Relative potency of peptide for human fetal artery was determined; type: functional; outline: as §1
[4] = organism: Homo sapiens; experiment: Spasmogenic activity was measured by the ability to induce smooth muscle contraction in human fetal artery; type: functional, Muscle tissue; outline: as §1
[5] = organism: Homo sapiens; experiment: Tested for the ability to stimulate beta-glucuronidase release from human polymorphonuclear cells (PMN) (n=4); type: functional; outline: as §2
[6] = organism: Homo sapiens; experiment: Log potency ratio [pD2(C5a)-pD2(peptide)] was determined in human polymorphonuclear cells (PMN) (n=4); type: functional; outline: as §2
[7] = organism: Homo sapiens; experiment: Relative potency of peptide to stimulate beta-glucuronidase release from human polymorphonuclear cells (PMN) (n=4); type: functional; outline: as §2
[8] = organism: Homo sapiens; experiment: Maximum efficacy relative to C5a (100%) for human polymorphonuclear cells (PMN) was determined (n=4); type: functional; outline: as §2
[9] = Selectivity of peptide was determined from antilog[pD2(fetal artery)-pD2 (PMN enzyme release)] (n=12); type: functional
Outline: (§3)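 Selectivity = antilog[pD2(fetal artery) − pD2(PMN β-glucuronidase release)]. pD2 values come from full dose–response curves in each assay, each generated alongside C5a.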

[10] = organism: Homo sapiens; experiment: Log potency ratio [pD2(C5a)-pD2(peptide)] was determined in human fetal artery; type: functional; outline: as §1
[11] = organism: Homo sapiens; experiment: Effective concentration to stimulate beta-glucuronidase release from human polymorphonuclear cells (PMN) (n=5); type: functional; outline: as §2
[12] = Selectivity of peptide was determined from antilog[pD2(fetal artery)-pD2 (PMN enzyme release)] (n=11); type: functional; outline: as §3

Compound: CSCC[C@H](NC(=O)[C@@H]1CCCN1C(=O)[C@H](CCCCN)NC(=O)[C@H](Cc1ccccc1)NC(=O)[C@H](CO)NC(=O)[C@H](Cc1ccc(O)cc1)NC(=O)[C@H](CCCCN)NC(=O)CNC(=O)[C@H](CCCCN)NC(=O)CNC(=O)[C@@H](N)CCCCN)C(=O)N1CCC[C@H]1C(=O)N[C@@H](CC(C)C)C(=O)N[C@H](C)C(=O)N[C@@H](CCCN=C(N)N)C(=O)O
EC50 [1]: 0.2 µM
EC50 [2]: 3.9 µM

Compound: CSCC[C@H](NC(=O)[C@@H]1CCCN1C(=O)[C@H](CCCCN)NC(=O)[C@H](Cc1ccccc1)NC(=O)[C@H](CO)NC(=O)[C@H](Cc1ccc(O)cc1)NC(=O)CCCCCNC(=O)[C@H](CCCCN)NC(=O)CNC(=O)[C@H](CCCCN)NC(=O)CNC(=O)[C@@H](N)CCCCN)C(=O)N1CCC[C@H]1C(=O)N[C@@H](CC(C)C)C(=O)N[C@H](C)C(=O)N[C@@H](CCCN=C(N)N)C(=O)O [listing 1 of 2 here]
Potency [3]: 10%
pD2 [4]: 6.98
pD2 [5]: 5.18
Mean log concentration ratio [6]: 2.2
Potency [7]: 0.6%
C5a max [8]: 173%
Selectivity [9]: 63
Mean log concentration ratio [10]: 0.99

Compound: CSCC[C@H](NC(=O)[C@@H]1CCCN1C(=O)[C@H](CCCCN)NC(=O)[C@H](Cc1ccccc1)NC(=O)[C@H](CO)NC(=O)[C@H](Cc1ccc(O)cc1)NC(=O)CCCCCNC(=O)[C@H](CCCCN)NC(=O)CNC(=O)[C@H](CCCCN)NC(=O)CNC(=O)[C@@H](N)CCCCN)C(=O)N1CCC[C@H]1C(=O)N[C@@H](CC(C)C)C(=O)N[C@H](C)C(=O)N[C@@H](CCCN=C(N)N)C(=O)O [listing 2 of 2 here]
EC50 [1]: 0.1 µM
EC50 [2]: 6.7 µM

Compound: CSCC[C@H](NC(=O)[C@@H]1CCCN1C(=O)[C@H](CCCCN)NC(=O)[C@H](Cc1ccccc1)NC(=O)[C@H](CO)NC(=O)[C@H](Cc1ccc(O)cc1)NC(=O)CNC(=O)CNC(=O)CNC(=O)[C@H](CCCCN)NC(=O)CNC(=O)[C@H](CCCCN)NC(=O)CNC(=O)[C@@H](N)CCCCN)C(=O)N1CCC[C@H]1C(=O)N[C@@H](CC(C)C)C(=O)N[C@H](C)C(=O)N[C@@H](CCCN=C(N)N)C(=O)O [listing 1 of 2 here]
Potency [3]: 15%
pD2 [4]: 7.14
pD2 [5]: 5.71
Mean log concentration ratio [6]: 1.74
Potency [7]: 1.8%
C5a max [8]: 177%
Mean log concentration ratio [10]: 0.83
Selectivity [12]: 27

Compound: CSCC[C@H](NC(=O)[C@@H]1CCCN1C(=O)[C@H](CCCCN)NC(=O)[C@H](Cc1ccccc1)NC(=O)[C@H](CO)NC(=O)[C@H](Cc1ccc(O)cc1)NC(=O)CNC(=O)CNC(=O)CNC(=O)[C@H](CCCCN)NC(=O)CNC(=O)[C@H](CCCCN)NC(=O)CNC(=O)[C@@H](N)CCCCN)C(=O)N1CCC[C@H]1C(=O)N[C@@H](CC(C)C)C(=O)N[C@H](C)C(=O)N[C@@H](CCCN=C(N)N)C(=O)O [listing 2 of 2 here]
EC50 [1]: 0.07 µM
EC50 [2]: 2 µM

Further lines, results first:

EC50 [1]: 0.1 µM
EC50 [11]: 2.5 µM
Compound: CSCC[C@H](NC(=O)[C@@H]1CCCN1C(=O)[C@H](CCCCN)NC(=O)[C@H](Cc1ccccc1)NC(=O)[C@H](CO)NC(=O)[C@H](Cc1ccc(O)cc1)NC(=O)CCCCCNC(=O)[C@H](Cc1c[nH]c2ccccc12)NC(=O)[C@@H](N)CCCCN)C(=O)N1CCC[C@H]1C(=O)N[C@@H](CC(C)C)C(=O)N[C@H](C)C(=O)N[C@@H](CCCN=C(N)N)C(=O)O

EC50 [1]: 0.2 µM
EC50 [2]: 7.2 µM
Compound: CSCC[C@H](NC(=O)[C@@H]1CCCN1C(=O)[C@H](CCCCN)NC(=O)[C@H](Cc1ccccc1)NC(=O)[C@H](CO)NC(=O)[C@H](Cc1ccc(O)cc1)NC(=O)CCCCCNC(=O)[C@H](Cc1c[nH]c2ccccc12)NC(=O)[C@@H](N)CC(=O)O)C(=O)N1CCC[C@H]1C(=O)N[C@@H](CC(C)C)C(=O)N[C@H](C)C(=O)N[C@@H](CCCN=C(N)N)C(=O)O
